SMARCA2 act: SMARCA2 (BRM) function activators, primary screen, cell-based, luminescence, high throughput; MG213 cells, MMTV-luciferase reporter, dexamethasone, overnight; activation, % at 9.1 µM; hit rate 1% among 370,000; in the data active means activation above about 7.8%;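 further: 0% = vehicle wells and 100% = reference activator wells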
NR2E3 ag-1: inhibitors of NR2E3-RetCOR corepressor binding, primary screen, NR2E3 agonist project, biochemical, TR-FRET, GST-NR2E3, biotin-RetCOR | Photoreceptor-specific nuclear receptor (Homo sapiens), Q9Y5X4 | inhibition of corepressor binding, % at 4.78 µM | hit rate 0.12% among 320,000 | 1536-well;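 active means percent inhibition above the cutoff of mean plus 3 SD of all tested compounds, set per screening campaign, cut at about 20% in these data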;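 further: 0% = DMSO wells and 100% = biotin wells as full block of FRET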
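System: GST-tagged NR2E3 plus biotinylated RetCOR corepressor; Buffer or medium: pH 7.5 Tris-based buffer; Probe or stimulus: RetCOR corepressor, biotinylated, 7 nM; Doses: compound at 4.8 µM, single dose; Schedule: 5 h incubation at 4 °C; Technique: time-resolved FRET; Evaluation: percent inhibition of TR-FRET ratio; Replication: one well per compound, singlicate testing.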
NR2E3 ag-2: NR2E3 agonists in two-hybrid cells, primary screen, cell-based, luminescence, CHO-S, Gal4-NCOR/VP16-NR2E3. Photoreceptor-specific nuclear receptor (Homo sapiens), Q9Y5X4. luciferase. inhibition of corepressor binding, % at 3.98 µM. hit rate 0.35% among 360,000. AID 602229, 2012;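 active means inhibition above the mean of all tested compounds plus 3 SD, cut at about 70% in these data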;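 further: 0% = DMSO with NR2E3 transfected cells and 100% = cells lacking NR2E3 construct; higher means lower luciferase signal from less NR2E3 corepressor binding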
GalR3 antag: GalR3 antagonists in HEK293 cells, primary screen, cell-based, fluorescence readout | Galanin receptor type 3 (Homo sapiens), O60755 | HEK293 GalR3-CNG cAMP membrane potential fluorescence; galR3 body fused to GalR1 C-terminus | inhibition, % at 3 µM | hit rate 0.44% among 360,000;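 active means inhibition above the screen-wide average plus 3 SD, cut at about 13% in these data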;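 further: forskolin and galanin both at EC90 stimulate the cells; cAMP rise reported by CNG channel membrane potential dye signal; 0% = forskolin plus galanin with DMSO and 100% = forskolin alone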
Target sequence (O60755 1-299 limits assumed): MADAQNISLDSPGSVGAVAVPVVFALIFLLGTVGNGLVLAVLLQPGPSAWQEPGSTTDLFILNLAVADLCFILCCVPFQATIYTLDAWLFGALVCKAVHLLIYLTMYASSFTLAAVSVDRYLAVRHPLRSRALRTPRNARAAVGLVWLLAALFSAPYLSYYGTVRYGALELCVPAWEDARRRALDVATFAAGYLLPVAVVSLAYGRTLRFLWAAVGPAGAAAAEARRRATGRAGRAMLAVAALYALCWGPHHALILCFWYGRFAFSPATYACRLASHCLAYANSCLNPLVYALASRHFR
NR2F2 inh: NR2F2 transcriptional activity inhibitors, primary screen, cell-based, luciferase reporter, HEK293T, luminescence | COUP transcription factor 2 (Homo sapiens), P24468 | HEK293T NGFI-A luciferase reporter | inhibition, % at 8.6 µM | hit rate 0.7% among 370,000;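 active means inhibition above a per-plate cutoff, mean inhibition of test wells between control levels plus 3 SD, cut at about 38% in these data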;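 further: cells cotransfected with COUP-TFII expression vector driving the NGFI-A reporter; 0% = median of COUP-TF2 test wells and 100% = reporter-only cells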
NR2E3 agonist cf: NR2E3 agonists, confirmation, biochemical, TR-FRET; shares compounds with NR2E3 ag-1; cell-free NR2E3 corepressor release, 5 h; activation (reported as inhibition), % at 3.98 µM; hit rate 39% among 360; AID 2379, 2010; in the data active means activation above about 20%
PPARg-NCOR2 ctr: agonists of PPARg-NCOR2 corepressor interaction, counter-screen for NR2E3 agonist project, biochemical, TR-FRET | shares compounds with NR2E3 ag-1 | TR-FRET PPARg-NCOR2 coregulator interaction | inhibition, % at 3.98 µM | hit rate 45% among 360; in the data active means inhibition above about 20%;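 further: 0% = DMSO vehicle and 100% = wells without protein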
An asterisk follows results filed as active; nt = no result given. The list is not random: actives were taken first. Their share in the collection is about 2.2%.

SMILES | SMARCA2 act | NR2E3 ag-1 | NR2E3 ag-2 | GalR3 antag | NR2F2 inh | NR2E3 agonist cf | PPARg-NCOR2 ctr
O=C(CSc1nc2ccc(Cl)cc2[nH]1)Nc1ccc2c(c1)CCC2 | -2.0 | 32.3* | -18.0 | -2.0 | -4.3 | -6.1 | -4.6
COC(=O)c1cc(Br)c(=O)n(-c2nccs2)c1 | 0.2 | 24.7* | 4.1 | -0.8 | -11.6 | 22.5* | 24.3*
CCOC(=O)C1Nc2ccc(C(=O)O)cc2C2C=CCC12 (centres undefined) | -1.9 | 29.6* | -37.4 | -7.7 | 4.4 | 11.3 | 7.0
Cc1ccc(-c2c3c(nc4sc(C(N)=O)c(N)c24)CCCC3)o1 | -3.6 | 26.2* | 15.2 | -3.3 | 14.4 | -10.3 | 1.8
C=CCn1c(SCC(=O)NC(=O)NCc2ccco2)nc2sc(C)c(C)c2c1=O | 3.2 | 21.7* | -7.0 | -2.3 | 0.7 | -2.2 | 8.3
O=[N+]([O-])c1ccc2[nH]c(=S)sc2c1 | -2.1 | nt | 31.7 | -4.4 | 2.2 | nt | nt
CCc1cc2c(=O)n(-c3ccccc3)c(=S)[nH]c2s1 | -2.3 | 23.0* | -4.6 | -3.1 | -10.2 | 1.2 | -2.0
Cc1ccc(-c2nc(C3CCCN(S(=O)(=O)c4cccs4)C3)no2)cc1 (centres undefined) | -4.6 | nt | nt | nt | -8.2 | nt | nt
COC(=O)CSc1nnc(-c2cc(-c3ccccc3)n[nH]2)n1N | -0.1 | nt | nt | nt | 14.7 | nt | nt
c1ccc2c(c1)-c1cccc3c1c-2cc1ccccc13 | nt | 24.8* | nt | nt | nt | -6.7 | -3.8
O=C(O)c1ccc2c(c1)C1C=CCC1C(c1ccncc1)N2 (centres undefined) | 1.0 | 22.8* | -37.6 | 1.9 | 0.4 | 18.2 | -7.1
CN(CC(=O)Nc1c(Cl)cccc1Cl)C(=O)CCCN1C(=O)c2ccccc2C1=O | -3.4 | -1.7 | 19.4 | -1.1 | 8.6 | nt | nt
COC(=O)[C@]12C[C@H](CC(=O)NCCCCc3ccccc3)C(=O)N(CCc3ccc(OC)c(OC)c3)C1=C[C@H](C(C)C)O[C@@H]2C1CC1 | -2.9 | nt | nt | nt | -5.9 | nt | nt
CN(C)CCN1C(=O)C(O)=C(C(=O)c2cc3ccccc3o2)C1c1ccccn1 (centres undefined) | nt | 26.8* | nt | nt | nt | 2.1 | 3.9
Cc1cccc(C)c1NC(=O)c1cc(S(=O)(=O)N2CCc3ccccc32)cn1C | -0.4 | 3.6 | -73.0 | nt | -18.1 | nt | nt
COc1ccc(OCc2nc3c4cc(OC)c(OC)cc4nc(=S)n3[nH]2)cc1 | 3.8 | 21.1* | 17.8 | -10.3 | 12.3 | 6.5 | 10.7
O=C(Nc1ccc(F)cc1F)C1CCCN1S(=O)(=O)c1cccnc1 (centres undefined) | -6.2 | nt | nt | nt | 4.3 | nt | nt
Cc1ccc(NC(=S)Nc2nc(CC(=O)Nc3ccccc3)cs2)cc1 | -2.1 | 20.4* | -12.7 | -4.4 | -16.4 | 13.4 | 13.3
CCc1nnc(NC(=O)c2sc3nc4cc(C)ccc4cc3c2N)s1 | -0.3 | 36.8* | -34.6 | -4.4 | 18.2 | -8.9 | -4.7
COc1ccc(SCC(=O)Nc2ccc(N3CCN(C)CC3)c(F)c2)cc1 | 2.5 | 1.1 | 0.9 | -3.5 | 9.9 | nt | nt
CCOc1ncccc1C(=O)Nc1ccc(C(=O)Nc2ccc(OC)cc2)cc1 | 3.7 | 44.0* | -21.1 | 2.8 | -10.1 | 34.2* | 32.5*
O=C(C1=C(O)C(=O)N(CC2CCCO2)C1c1ccccc1F)c1ccco1 (centres undefined) | 0.8 | 35.9* | -15.5 | -7.9 | -5.4 | 13.1 | 12.2
CSc1ccc(-c2nc(CSCC(=O)NCCCN3CCOCC3)c(C)o2)cc1 | -9.2 | -0.5 | 46.3 | -2.3 | 9.6 | nt | nt
Cc1ccc(C(=O)Nc2ccc(C)c(S(=O)(=O)Nc3ccccc3Cl)c2)s1 | -4.3 | 2.5 | 7.3 | -3.9 | 16.6 | nt | nt
Cc1ccccc1CN1CCCCC(NC(=O)c2cc(-c3ccccc3)no2)C1=O (centres undefined) | -3.1 | nt | nt | nt | 8.9 | nt | nt
COC(=O)c1cc2ccsc2n1CC(=O)Nc1cc(C)cc(C)c1 | 0.8 | 36.5* | -11.1 | -2.7 | 6.1 | 19.1 | 19.9*

Assay outcomes from PubChem BioAssay.
